Where “and” joins values, the source holds several entries; their conditions need not be identical. Identical values can stand only once. Like-named read-outs stand apart in the source and are kept apart here.

Data on eight molecules can be found in PMC2646883 (Biochemistry, 2008).

Series [1] addresses T1, CpIMPDH (Cryptosporidium parvum, UniProt Q8T6T2).
T1 sequence (Q8T6T2 1-400): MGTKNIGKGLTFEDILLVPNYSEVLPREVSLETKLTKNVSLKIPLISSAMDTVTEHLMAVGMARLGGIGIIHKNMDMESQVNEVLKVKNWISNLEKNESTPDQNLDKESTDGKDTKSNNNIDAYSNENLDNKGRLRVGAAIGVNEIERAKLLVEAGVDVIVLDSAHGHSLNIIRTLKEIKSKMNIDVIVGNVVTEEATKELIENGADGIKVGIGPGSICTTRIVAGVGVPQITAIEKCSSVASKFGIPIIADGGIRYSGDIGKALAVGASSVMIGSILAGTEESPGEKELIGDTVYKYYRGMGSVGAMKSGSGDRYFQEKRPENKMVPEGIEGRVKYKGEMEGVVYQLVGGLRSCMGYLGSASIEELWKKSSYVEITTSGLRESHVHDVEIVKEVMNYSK
The note with it: cited from earlier work.

The target in series [2] is T2, TfIMPDH (Tritrichomonas foetus, UniProt P50097).
T2 sequence (P50097 1-503): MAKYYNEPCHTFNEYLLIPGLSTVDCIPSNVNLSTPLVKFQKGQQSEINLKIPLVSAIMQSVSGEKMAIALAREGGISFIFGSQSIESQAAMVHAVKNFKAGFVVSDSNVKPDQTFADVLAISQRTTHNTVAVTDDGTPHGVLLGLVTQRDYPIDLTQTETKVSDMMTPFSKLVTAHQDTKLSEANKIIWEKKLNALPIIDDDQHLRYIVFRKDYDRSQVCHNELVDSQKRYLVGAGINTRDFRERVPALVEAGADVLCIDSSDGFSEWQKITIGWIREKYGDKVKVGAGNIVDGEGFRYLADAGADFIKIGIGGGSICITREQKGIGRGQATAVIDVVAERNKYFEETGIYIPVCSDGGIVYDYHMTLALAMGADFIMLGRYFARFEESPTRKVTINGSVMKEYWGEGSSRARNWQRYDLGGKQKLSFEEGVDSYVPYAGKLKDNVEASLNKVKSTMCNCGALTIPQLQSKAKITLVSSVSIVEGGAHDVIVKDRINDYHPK
Particulars: refs 14 and 23; cited from earlier work.

Series [3] addresses T1, CpIMPDH. The experiment in a line: Steady-state kinetics of CpIMPDH. The note with it: for D2Okcat (solvent deuterium isotope effect on kcat): dinucleotide varied, 500 μM IMP, H2O vs D2O. The format is biochemical.
Series [4] addresses T1, CpIMPDH. The experiment in a line: Equilibrium dissociation constants by intrinsic protein fluorescence. The format is binding. Particulars: for Kd: free enzyme, 50 mM Tris-HCl, pH 8.0, 100 mM KCl, 1 mM DTT, 25 °C.
Series [5] concerns the target T3, hIMPDH2 (Homo sapiens, UniProt P12268). The note with it: cited from earlier work.
In series [6] the target is T1, CpIMPDH. The experiment in a line: Pre-steady-state kinetics and global fits of the CpIMPDH reaction. The class given is biochemical.
For series [7], the target named is T2, TfIMPDH. The experiment in a line: Inhibition by ligands of the dinucleotide site, TfIMPDH. The class given is biochemical.
Series [8] has as its target T3, hIMPDH2. The experiment in a line: Steady-state kinetics of hIMPDH2. The format is biochemical. The note with it: NAD^+ varied, 400 μM IMP, H2O vs D2O. An outline of the steps: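 Buffer was 50 mM Tris-HCl pH 8.0, 100 mM KCl, 1 mM DTT, made in H2O or D2O, with D2O meter readings adjusted by adding 0.4. Runs were at 25 °C. […] Steady-state parameters came from eq 2.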

Series [9] addresses T3, hIMPDH2. The experiment in a line: Pre-steady-state kinetics and global fits of the hIMPDH2 reaction. The class given is biochemical. The note with it: for Kapp ([NAD^+] at 1/2 kmax) / kmax/Kapp / kmax: fluorescence; for kmax: NAD^+ varied, 4 μM enzyme.
Series [10] addresses T1, CpIMPDH. The experiment in a line: XMP binding kinetics by stopped-flow protein fluorescence. The note with it: 0.4 μM enzyme, 30 or 120 μM XMP, 25 °C.
In series [11] the target is T3, hIMPDH2. The note with it: cited from earlier work. The source holds these as a separate data set.
Substrate in series [12]: NC(=O)c1ccc[n+]([C@@H]2O[C@H](COP(=O)([O-])OP(=O)(O)OC[C@H]3O[C@@H](n4cnc5c(N)ncnc54)[C@H](O)[C@@H]3O)[C@@H](O)[C@H]2O)c1
The experiment in a line: Pre-steady-state kinetics and global fits of the CpIMPDH reaction. The class given is biochemical, Cryptosporidium parvum. Particulars: other: calculated from global-fit rate constants (eq 12).

Broadly, the Ki is the dissociation constant of the complex between target and ligand, obtained from inhibition or displacement. Turning to `Nc1ncnc2c1ncn2[C@@H]1O[C@H](COP(=O)(O)OP(=O)(O)O)[C@@H](O)[C@H]1O` [ADP, adenosine-5′-diphosphate], the figures for the Ki at CpIMPDH [1] and at TfIMPDH [2] were 42000 ± 6000 µM and 31000 ± 2000 µM, respectively.

Broadly, the Km is the concentration of substrate that gives half-maximal velocity. On to `CC(=O)c1ccc[n+]([C@@H]2O[C@H](COP(=O)([O-])OP(=O)(O)OC[C@H]3O[C@@H](n4cnc5c(N)ncnc54)[C@H](O)[C@@H]3O)[C@@H](O)[C@H]2O)c1` [APAD^+, 3-acetylpyridine adenine dinucleotide], for which, on CpIMPDH [3], the “D2Okcat (solvent deuterium isotope effect on kcat)” value is 3.3 and 3.3 ± 0.1. In addition, the Michaelis-Menten constant (Km) at CpIMPDH [3] (read-out: KM dinucleotide, pH 8.0, 25 °C, APAD^+ at saturating IMP (500 μM)) was 190 ± 9 µM.

Broadly, the Kd is the constant that tells how readily two partners part at equilibrium. The molecule `Nc1nc2c(ncn2[C@@H]2O[C@H](COP(=O)(O)O)[C@@H](O)[C@H]2O)c(=O)[nH]1` [GMP, guanosine monophosphate] returned a Kd on CpIMPDH [4] of 4.8 ± 0.6 µM.

The molecule `NC(=O)C1=CN([C@@H]2O[C@H](COP(=O)(O)OP(=O)(O)OC[C@H]3O[C@@H](n4cnc5c(N)ncnc54)[C@H](O)[C@@H]3O)[C@@H](O)[C@H]2O)C=CC1` [NADH, reduced nicotinamide adenine dinucleotide] showed a dissociation constant (Kd) on CpIMPDH [4] of 2.3 ± 0.2 µM. Further, the “factor of greater affinity of NADH than NAD^+” value on CpIMPDH [4] (ratio of Kd values) is reported as 6.

As to `NC(=O)c1ccc[n+]([C@@H]2O[C@H](COP(=O)([O-])OP(=O)(O)OC[C@H]3O[C@@H](n4cnc5c(N)ncnc54)[C@H](O)[C@@H]3O)[C@@H](O)[C@H]2O)c1` [NAD^+, nicotinamide adenine dinucleotide], the kcat on hIMPDH2 [5] (NAD^+ reaction, pH 8.0, 25 °C) is 0.39 ± 0.01 ^c s^−1. Besides, the Km on hIMPDH2 [5] (read-out: KM dinucleotide) was 6 ± 1 µM. The “k12/k11 = Kii (NAD^+ binding to E-XMP*)” value at hIMPDH2 [5] (value fixed for global fitting) was 590 µM. Further, the “D2Okcat (solvent deuterium isotope effect on kcat)” value is 2.6 and 2.6 ± 0.1 at CpIMPDH [3]; 1.8 ± 0.1 on hIMPDH2 [8]. The Kd came out at 300 µM at CpIMPDH [6] (Kintr (intrinsic binding constant), NAD^+, derived from the global fits, Kc = 4); 70 µM on TfIMPDH [7]; 14 ± 1 µM at CpIMPDH [4] (Kd); 590 µM on hIMPDH2 [9] (Kintr (intrinsic binding constant), NAD^+, derived from the global fits, Kc ≤0.2). Also, the kmax/Kapp was 80000 M⁻¹ s⁻¹ at CpIMPDH [6] (monitored by absorbance), 56000 M⁻¹ s⁻¹ on CpIMPDH [6] (monitored by fluorescence), 140000 M⁻¹ s⁻¹ at hIMPDH2 [9] (burst phase) and 340000 M⁻¹ s⁻¹ at hIMPDH2 [9] (lag phase). Further, the “Kapp ([NAD^+] at 1/2 kmax)” value at CpIMPDH [6] (monitored by absorbance, 500 μM IMP) was found to be 510 ± 90 µM; on CpIMPDH [6] (monitored by fluorescence, 500 μM IMP), 290 ± 60 µM; on hIMPDH2 [9] (burst phase), 86 ± 5 µM; on hIMPDH2 [9] (lag phase) it was 68 ± 1 µM. Further, the “kmax (maximal kobs of burst, kburst)” value at CpIMPDH [6] (monitored by absorbance, NAD^+ varied, 500 μM IMP) was found to be 41 ± 2 s⁻¹. In addition, the “kmax (maximal kobs of burst)” value at CpIMPDH [6] (monitored by fluorescence, NAD^+ varied, 500 μM IMP) was 16 s⁻¹ and 16 ± 1 s⁻¹. The Kii at TfIMPDH [2] was 6.8 ± 1.8 mM. Also, the values for the kmax on hIMPDH2 [9] (burst phase) and at hIMPDH2 [9] (lag phase) were 12 ± 1 s⁻¹ and 23 ± 1 s⁻¹, respectively.

For `NC(=O)c1csc([C@@H]2O[C@H](CO)[C@@H](O)[C@H]2O)n1` [Tz, 2-β-D-ribofuranosylthiazole-4-carboxamide], on TfIMPDH [2], the Ki was 50000 ± 10000 µM.

`O=c1[nH]c(=O)c2ncn([C@@H]3O[C@H](COP(=O)(O)O)[C@@H](O)[C@H]3O)c2[nH]1` [XMP, xanthosine 5′-monophosphate]: the “rate of XMP binding / release (too fast to measure)” value on CpIMPDH [10] was at least 200 s⁻¹. The Kd at hIMPDH2 [11] was 140 µM; at CpIMPDH [4] (Kd), 5.6 ± 0.6 µM.

B1: CpIMPDH (Cryptosporidium parvum) (protein)
chain: T1 sequence (Q8T6T2 1-400)
Turning to B1, the Michaelis constant (Km) in [12] was 40 µM.
